{
  "source": "ChEMBL document CHEMBL4765333",
  "about": "“Novel NO-releasing scopoletin derivatives induce cell death via mitochondrial apoptosis pathway and cell cycle arrest” (Eur J Med Chem, 2020)",
  "key": {"[1]": {"test": "Induction of intracellular reactive oxygen species generation in human MDA-MB-231 cells assessed as proportion of FL1-H positive cells at 1 uM measured after 24 hrs by DCFH-DA staining based flow cytometry analysis (reference value: 47.8%)", "assay_type": "functional, MDA-MB-23"}, "[2]": {"test_system": "MDA-MB-231", "test": "Induction of apoptosis in human MDA-MB-231 cells assessed as early apoptotic cells at 2 uM after 24 hrs by Annexin V/propidium iodide based flow cytometric analysis (reference value: 0.94%)", "assay_type": "functional", "outline": "(§1)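 MDA-MB-231 cells (2×10^5/well) attached 24 h, then treated 24 h with 1, 1.5, 2 or 3 µM, DMSO as control. Cells harvested, PBS-washed, resuspended in binding buffer, stained with Annexin V and PI for 30 min at 37°C in the dark, and analysed by flow cytometry for quadrant percentages; three experiments.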"}, "[3]": {"test_system": "MDA-MB-231", "test": "Induction of apoptosis in human MDA-MB-231 cells assessed as viable cells at 1 uM after 24 hrs by Annexin V/propidium iodide based flow cytometric analysis (reference value: 99%)", "assay_type": "functional", "conditions": "read-out: Activity", "outline": "as §1"}, "[4]": {"test_system": "MDA-MB-23", "test": "Induction of mitochondrial membrane potential depolarization in human MDA-MB-231 cells incubated for 18 hrs by JC-1 staining based flow cytometry", "assay_type": "functional, cell-based", "conditions": "dose 1-2 µM"}, "[5]": {"test_system": "MDA-MB-231", "test": "Induction of apoptosis in human MDA-MB-231 cells assessed as early apoptotic cells at 3 uM after 24 hrs by Annexin V/propidium iodide based flow cytometric analysis (reference value: 0.94%)", "assay_type": "functional", "outline": "as §1"}, "[6]": {"test_system": "MDA-MB-231", "test": "Induction of mitochondrial membrane potential depolarization in human MDA-MB-231 cells assessed as proportion of cells with depolarized MMP at 1 uM incubated for 18 hrs by JC-1 staining based flow cytometry (reference value: 0.72%)", "assay_type": "functional"}, "[7]": {"test_system": "MDA-MB-231", "test": "Induction of mitochondrial membrane potential depolarization in human MDA-MB-231 cells assessed as proportion of cells with hyperpolarized MMP at 2 uM incubated for 18 hrs by JC-1 staining based flow cytometry (reference value: 98.4%)", "assay_type": "functional"}, "[8]": {"test": "Antiproliferative activity against human MDA-MB-231 cells assessed as inhibition of cell proliferation rate at 4 uM measured after 48 hrs by MTT assay", "assay_type": "functional", "conditions": "MDA-MB-23", "outline": "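MDA-MB-231 cells in DMEM with 10% FBS, ~5,000 cells/well, 24 h attachment, then compound for 48 h at 37°C, 5% CO2. MTT 0.5 mg/ml final for 4 h, DMSO solubilization, absorbance 570 nm; inhibition relative to untreated cells; experiments done three times.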"}, "[9]": {"test_system": "MDA-MB-231", "test": "Induction of apoptosis in human MDA-MB-231 cells assessed as up-regulation of Bax expression at 1.5 to 6 uM measured after 8 hrs by Western blot analysis", "assay_type": "functional, cell-based", "conditions": "dose 1.5-6 µM", "outline": "(§2)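 MDA-MB-231 cells (8×10^5 per 60 mm dish) attached 24 h, then exposed 8 h to 1.5, 3 or 6 µM, DMSO as control. Lysates quantified by BCA; 30 µg protein run on 4–20% SDS-PAGE, transferred to PVDF, probed for Bcl-2, Bax, Bad, cleaved caspase-9, cleaved caspase-3 and PARP, with ECL detection. Densitometric relative levels; three experiments.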"}, "[10]": {"test_system": "MCF7", "test": "Anticancer activity against human MCF7 cells assessed as inhibition of cell proliferation measured after 48 hrs by MTT assay", "assay_type": "functional, cell-based", "conditions": "MCF7, 48 h", "outline": "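Cells seeded at ~5,000/well, grown 24 h to partial monolayer, then exposed 48 h at 37°C, 5% CO2 to 0.5, 1, 2, 4, 10 and 20 µM (DMSO ≤0.1%). MTT final 0.5 mg/ml for 4 h, formazan dissolved in DMSO, A570. Survival expressed as % of untreated control; IC50 from dose-response curves; three independent experiments. MDA-MB-231, MCF-7, HepG2 in DMEM; A549 and LO-2 in RPMI-1640; 10% FBS.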"}, "[11]": {"test_system": "MDA-MB-231", "test": "Induction of mitochondrial membrane potential depolarization in human MDA-MB-231 cells assessed as proportion of cells with depolarized MMP at 2 uM incubated for 18 hrs by JC-1 staining based flow cytometry (reference value: 0.72%)", "assay_type": "functional"}, "[12]": {"test_system": "MDA-MB-231", "test": "Antiproliferative activity in human MDA-MB-231 cells assessed as inhibition of cell viability at 1.5 to 3 uM pretreated with 10 uM necroptosis inhibitor, necrostatin-1 followed by addition of compound and measured after 48 hrs by MTT assay", "assay_type": "functional, cell-based", "conditions": "dose 1.5-3 µM", "outline": "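MDA-MB-231 cells pretreated 1 h with necrostatin-1 (10 µM) or Z-VAD-FMK (20 µM), then exposed to compound at 1.5, 2 and 3 µM for another 48 h. Inhibition rates by MTT; inhibitors alone also tested 48 h for viability. Mean ± SD, n = 3.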"}, "[13]": {"test_system": "MDA-MB-231", "test": "Induction of cell cycle arrest in human MDA-MB-231 cells assessed as accumulation at G0/G1 phase at 1 uM measured after 24 hrs by propidium iodide staining based flow cytometric method (reference value: 45.71%)", "assay_type": "functional"}, "[14]": {"test_system": "MDA-MB-231", "test": "Induction of apoptosis in human MDA-MB-231 cells assessed as late apoptotic cells at 3 uM after 24 hrs by Annexin V/propidium iodide based flow cytometric analysis (reference value: 0.038%)", "assay_type": "functional", "outline": "as §1"}, "[15]": {"test_system": "MDA-MB-23", "test": "Inhibition of colony formation in human MDA-MB-231 cells incubated for 24 hrs followed by culturing in fresh medium for 10 days by crystal violet staining based assay", "assay_type": "functional, cell-based", "conditions": "dose 0.25-1 µM", "outline": "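MDA-MB-231 seeded at 1.5×10^3 cells/well, 24 h attachment, then 24 h exposure to compound (0.25, 0.5, 1 µM) or DMSO; fresh medium for a further 10 days. Fixed in 4% paraformaldehyde 0.5 h at 4°C, crystal violet stained, dye dissolved in DMSO and absorbance read at 590 nm; performed three times.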"}, "[16]": {"test_system": "MDA-MB-231", "test": "Induction of apoptosis in human MDA-MB-231 cells assessed as increase in cleaved caspase-3 protein expression incubated for 8 hrs by Western blot analysis", "assay_type": "functional, cell-based", "conditions": "dose 1.5-6 µM", "outline": "as §2"}, "[17]": {"test": "Induction of intracellular reactive oxygen species generation in human MDA-MB-231 cells assessed as proportion of FL1-H negative cells at 1.5 uM measured after 24 hrs by DCFH-DA staining based flow cytometry analysis (reference value: 52.2%)", "assay_type": "functional, MDA-MB-23"}, "[18]": {"test_system": "MDA-MB-231", "test": "Induction of intracellular reactive oxygen species generation in human MDA-MB-231 cells at 1 uM measured after 24 hrs by DCFH-DA staining based flow cytometry analysis relative to control", "assay_type": "functional", "outline": "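MDA-MB-231 cells at 2×10^5 cells/well, grown 24 h, exposed 24 h to compound (1, 1.5, 2 µM) or DMSO control. Cells then took up DCFH-DA for 30 min at 37°C in the dark, were PBS-washed, resuspended in serum-free medium and analysed by flow cytometry. Relative DCF level vs control; mean ± SD, n = 3.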"}, "[19]": {"test_system": "MDA-MB-231", "test": "Induction of apoptosis in human MDA-MB-231 cells assessed as necrotic cells at 1.5 uM after 24 hrs by Annexin V/propidium iodide based flow cytometric analysis (reference value: 0.019%)", "assay_type": "functional", "outline": "as §1"}, "[20]": {"test_system": "MDA-MB-231", "test": "Induction of apoptosis in human MDA-MB-231 cells assessed as viable cells at 3 uM after 24 hrs by Annexin V/propidium iodide based flow cytometric analysis (reference value: 99%)", "assay_type": "functional", "conditions": "read-out: Activity", "outline": "as §1"}},
  "note": "Activity calls are given as the source filed them. The calls are words filed in the database; no cut-off is given here.",
  "data": [
    {"compound": "COc1cc2cc(N)c(=O)oc2cc1OCCCOc1no[n+]([O-])c1S(=O)(=O)c1ccccc1", "values": [
      {"measurement": "Activity", "setting": "[1]", "value": 65, "unit": "%"},
      {"measurement": "Activity", "setting": "[2]", "value": 12.9, "unit": "%"},
      {"measurement": "viability at 1 µM", "setting": "[3]", "value": 87.9, "unit": "%"},
      {"measurement": "Activity", "setting": "[4]", "value": "Dose-dependent effect"},
      {"measurement": "Activity", "setting": "[5]", "value": 13.6, "unit": "%"},
      {"measurement": "Activity", "setting": "[6]", "value": 5.4, "unit": "%"},
      {"measurement": "Activity", "setting": "[7]", "value": 67.8, "unit": "%"},
      {"measurement": "inhibition at 4 µM", "setting": "[8]", "value": 91.2, "unit": "%"},
      {"measurement": "Activity", "setting": "[9]", "value": "Active"},
      {"measurement": "IC50", "setting": "[10]", "value": 1910, "unit": "nM"},
      {"measurement": "Activity", "setting": "[11]", "value": 31.5, "unit": "%"},
      {"measurement": "Activity", "setting": "[12]", "value": "inactive"},
      {"measurement": "Activity", "setting": "[13]", "value": 43.06, "unit": "%"},
      {"measurement": "Activity", "setting": "[14]", "value": 20.5, "unit": "%"},
      {"measurement": "inhibition", "setting": "[15]", "value": "Dose-dependent effect"},
      {"measurement": "Activity", "setting": "[16]", "value": "Dose-dependent effect"},
      {"measurement": "Activity", "setting": "[17]", "value": 17.3, "unit": "%"},
      {"measurement": "fold change (FC)", "setting": "[18]", "value": 1.31},
      {"measurement": "Activity", "setting": "[19]", "value": 0.31, "unit": "%"},
      {"measurement": "viability at 3 µM", "setting": "[20]", "value": 65.6, "unit": "%"}
    ]}
  ]
}
